Rows were chosen to be rich in hits. Some 2.1% of all compounds tested hit in one or more screens of this group.
bovine MsrA act – bovine MsrA enzyme activators, primary screen, biochemical, absorbance, HTS; Methionine sulfoxide reductase A (Bos taurus); purified bovine MsrA, absorbance read-out; activation, % at 10.6 µM; 360,000 tested, 0.3% active; in the data active = activation above about 7.5%
PKA-R1A activ – activators of PKA-R1A holoenzyme, primary screen, biochemical, fluorescence polarization, Cy5-IP20, bovine R1A, mouse PKAc; cAMP-dependent protein kinase type I-alpha regulatory subunit (Bos taurus) + …; PKA-R1A dissociation; scaled: DMSO 0%, 113 µM cGMP 100%; activation, % at 11.4 µM; 340,000 tested, 0.083% active;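 active = percent activation above the mean of all tested compounds plus 3 SD, cut at about 19% in these data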;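 also: higher means more PKAc released from R1A so a rise in polarization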
IMP-1 inhibitor – IMP-1 metallo-beta-lactamase inhibitors, primary screen, biochemical, epi-absorbance readout, Pseudomonas aeruginosa enzyme | metallo-beta-lactamase IMP-1 (Pseudomonas aeruginosa) | purified IMP-1, nitrocefin hydrolysis, epi-absorbance fluorescence | inhibition, % at 5.6 µM | 290,000 tested, 0.45% active | AID 1556, 2009;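 active = inhibition above the mean plus 3 SD of all compounds in the same screening run, cut at about 4.5% in these data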
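Material – recombinant IMP-1 enzyme, purified · Amount – IMP-1 0.2 nM before substrate addition · Medium – HEPES buffer pH 7.1 with ZnSO4 and Brij 35 · Timing – 25 °C, 15 min preincubation, 25 min reaction · Measured by – plate fluorescence quenching by hydrolysis product, ex 480/em 530 nm · Read-out – percent enzyme inhibition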
PKA-R2B act – activators of PKA-R2B holoenzyme, primary screen, biochemical, fluorescence polarization, Cy5-IP20, human; cAMP-dependent protein kinase catalytic subunit beta (Homo sapiens) + cAMP-dependent …; PKA-R2B holoenzyme dissociation; R2B truncated from residue 108, S112A mutant; 0% DMSO only, 100% 113 µM cGMP; activation, % at 11.4 µM; 340,000 tested, 0.079% active;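 active = activation above a cutoff set at the mean over all compounds plus 3 SD, cut at about 18% in these data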;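 also: higher means more holoenzyme dissociation and a rise in polarization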
Target sequence (P31323 whole entry, looked up, other chains not shown, the tested form may be a part): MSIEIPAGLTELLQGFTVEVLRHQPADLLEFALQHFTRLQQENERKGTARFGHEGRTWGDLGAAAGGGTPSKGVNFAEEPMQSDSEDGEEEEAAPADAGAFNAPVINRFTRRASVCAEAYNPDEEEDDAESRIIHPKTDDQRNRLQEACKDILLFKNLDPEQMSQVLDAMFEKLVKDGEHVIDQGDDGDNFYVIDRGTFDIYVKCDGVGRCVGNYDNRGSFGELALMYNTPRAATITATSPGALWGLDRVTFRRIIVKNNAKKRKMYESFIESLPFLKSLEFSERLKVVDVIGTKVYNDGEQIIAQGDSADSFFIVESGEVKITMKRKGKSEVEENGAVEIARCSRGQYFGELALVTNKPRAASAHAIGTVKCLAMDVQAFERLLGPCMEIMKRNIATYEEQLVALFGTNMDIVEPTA
MsrA inhibitor – bovine MsrA enzyme inhibitors, primary screen, biochemical, absorbance, HTS; purified bovine MsrA, absorbance read-out; 360,000 tested, 0.75% active; Methionine sulfoxide reductase A (Bos taurus); AID 651718, 2012; inhibition, % at 15.5 µM; in the data active = inhibition above about 4.5%
VIM-2 inhibitor – VIM-2 metallo-beta-lactamase inhibitors, primary screen, biochemical, epi-absorbance readout, Pseudomonas aeruginosa enzyme | purified VIM-2, nitrocefin hydrolysis, epi-absorbance fluorescence | inhibition, % at 5.6 µM | 290,000 tested, 0.89% active | AID 1527, 2009;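 active = inhibition above the mean of all tested compounds plus 3 SD, cutoff set per screening run, cut at about 7.5% in these data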;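 also: red hydrolysis product quenches plate fluorescence so inhibitors raise well fluorescence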
Numbers stand for hits; 0 = inactive; - = not tested or not shown.

SMILES	bovine MsrA act	PKA-R1A activ	IMP-1 inhibitor	PKA-R2B act	MsrA inhibitor	VIM-2 inhibitor
CC12CN3CC(C)(CN(C1)C3c1ccc(Cl)cc1Cl)C2O (stereo unspecified)	0	0	0	0	0	0
COc1ccc(/C=N/Nc2ccccn2)cc1OC	0	-	0	-	4.6	0
CCCc1nn2c(N)c(/C=C3\C=Nc4ccccc43)c(=O)nc2s1	0	0	0	0	0	0
CC(C)(C)N1C(=O)c2ccccc2NC(=O)C1C(=O)Nc1ccc(N2CCOCC2)cc1 (stereo unspecified)	-	-	-	-	0	-
Oc1sc(C=Nc2ccc(F)cc2)c2ccccc12	0	0	12.7	0	0	0
COc1ccc(NC(=O)CN2CCN(Cc3ccc4c(c3)OCO4)CC2)cc1OC	0	0	0	0	0	0
O=C(COC(=O)c1c(F)cccc1F)Nc1ccc(N2CCCCC2)cc1	0	0	-	0	0	-
O=C(CCCN1C(=O)c2cccc3cccc(c23)C1=O)N1CCN(c2ccccc2)CC1	0	0	0	0	0	0
CN(C)c1ccc(-c2n(C)c3ccccc3[n+]2C)cc1	0	0	0	0	4.6	0
COc1ccc(-c2cc(=O)oc3cc(OC(=O)C4CCCCC4)ccc23)cc1	0	0	0	0	0	0
O=C(Oc1ccc2c(-c3ccccc3)cc(=O)oc2c1)c1cccs1	0	0	0	0	0	0
O=C1NCCCC1C(=O)N/N=C/c1cc([N+](=O)[O-])ccc1O (stereo unspecified)	0	0	0	0	0	0
COc1cccc(-c2cc(C(F)(F)F)nc(N3CCC(C)CC3)n2)c1	0	0	4.5	0	0	0
COC(=O)C1=C(C)N(Cc2ccccc2C(F)(F)F)C(=NCc2ccc3c(c2)OCO3)NC1c1cccc(Cl)c1 (stereo unspecified)	-	-	-	-	0	-
CCCCc1c(O)nc(SCC(=O)c2ccccc2)[nH]c1=O	0	0	11.8	0	0	0
COc1ccc(Sc2nc(-c3ccccn3)ncc2OC)cc1	0	0	0	0	0	7.9
O=C(O)COc1ccc(Br)cc1/C=C1/SC(=O)N(CC(=O)N2CCCC2)C1=O	0	0	43	0	0	0
CCCSCCCNC(=O)Cn1nc(CC)n2c(cc3c(OC)cccc32)c1=O	0	0	9.1	0	0	0
CC(C)OC(=O)N(C)C[C@H]1OCc2cn(nn2)CCCC(=O)N([C@H](C)CO)C[C@@H]1C	0	0	-	0	0	-
CC(=O)Nc1ccc(S(=O)(=O)C(C#N)c2nc3ccccc3nc2NCCO)cc1 (stereo unspecified)	0	0	0	0	0	0
COc1ccc(/C=N/Nc2cc(C)nc(-n3nc(C)cc3C)n2)cc1	0	0	0	0	0	0
O=C(NC1CCCC1)C1C(c2ccccc2)=Nc2ccccc2N1C(=O)c1cc(Cl)cc(Cl)c1 (stereo unspecified)	-	-	-	-	0	-
CC(=O)Nc1ccc(NC(=O)C(C)OC(=O)[C@@H]2CCCN2C(=O)c2cccs2)cc1 (stereo partly specified)	0	0	-	0	0	-
CN(CC(=O)Nc1ccc(F)cc1)C(=O)CN1C(=O)NC2(CCCc3ccccc32)C1=O (stereo unspecified)	0	0	0	0	0	0
COC(=O)c1c(NC(=O)c2ccco2)sc(C(=O)N(C)C)c1C	0	0	0	0	0	12.1
SMILES	bovine MsrA act	PKA-R1A activ	IMP-1 inhibitor	PKA-R2B act	MsrA inhibitor	VIM-2 inhibitor
COc1ccc(C(=O)Nc2ccccc2-c2nnn(CC(=O)Nc3ccc4c(c3)OCCO4)n2)cc1	8.5	0	0	0	0	0
O=c1c(Cl)c(O)c2cccc3c4ccccc4n1c23	0	0	0	0	0	9.4
CN1C(=O)N(CC(=O)N2CCN(c3ncccn3)CC2)C(=O)C12CCCCC2	0	0	-	0	0	-
CCOc1ccc(CCNC(=O)C2CC=CCC2C(=O)OC(C)C)cc1OCC (stereo unspecified)	0	0	0	0	0	0
O=C(NCCO)c1cccc2c1C(=O)c1ccccc1-2	0	0	0	0	0	7.9
Cc1ccn2nc(C(=O)OCC(=O)N(CC(C)C)C3CCS(=O)(=O)C3)nc2n1 (stereo unspecified)	0	0	-	0	0	-
CC1(C)Cc2c(c(N3CCCCC3)[nH]c(=S)c2C#N)CS1	0	0	8.2	0	0	0
Cc1ccc(-n2nc3c(=O)n(CC(=O)NCCc4ccc(Cl)cc4)nc(C)c3c2C)cc1	0	0	18	0	0	0
COc1cc2ccccc2cc1C(=O)Nc1sc2c(c1C(N)=O)CCN(C(C)C)C2	0	0	7.1	0	0	0
C[C@@H]1CN([C@H](C)CO)C(=O)CCCn2cc(nn2)CO[C@H]1CN(C)C(=O)Nc1ccc(C(C)(C)C)cc1	0	-	-	-	0	-
COC(=O)[C@]12CCCCC=C1N(CCC1=CCCCC1)C(=O)[C@H](CC(=O)N1CCC(c3ccccc3)CC1)C2	0	-	-	-	0	-
Cn1c2ccc(F)cc2c2nnc(SCCN3CCCCC3)nc21	0	0	0	0	0	12
COc1cc2c(cc1OC)-c1c(OC)c(OC)cc3ccnc(c13)C2=O	0	0	0	0	0	9.0
N#C/C(=C\c1ccc(OCc2ccc(Br)cc2)cc1)C(=O)Nc1cccc(C(=O)O)c1	0	0	6.3	0	0	0
O=C(CN1CCN(CCN2C(=O)c3cccc4cccc(c34)C2=O)CC1)c1ccc(F)cc1	0	0	0	0	0	8.9
Cn1c2ccccc2c(=O)c2ccc(-c3ccc4c(c3)OCO4)cc21	0	0	0	0	0	9.3
C[C@H]1CN([C@@H](C)CO)C(=O)CCCn2cc(nn2)CO[C@@H]1CN(C)S(=O)(=O)c1ccccc1F	-	-	-	-	0	-
Cc1nc(-c2ccc([N+](=O)[O-])cc2)nc2[nH]ccc(=O)c12	0	0	0	0	0	9.7
COc1cc(/C=N/Nc2nc3ccccc3o2)cc(OC)c1O	0	0	0	0	4.6	0
COC(=O)Cc1c([C@H](C)[C@@H](OC)c2ccccc2Br)nnn1Cc1ccccc1	-	-	-	-	0	-
CN(C)CCSc1nnc2[nH]c3ccccc3c2n1	0	0	0	0	0	10.2
O=c1[nH]cnc2c1ncn2-c1ccc(N(CCO)CCO)cc1	0	0	-	0	0	-
Cc1ccc(C)c(C(=O)NCCN(C)C)c1	0	0	0	0	0	0
CCCCc1cc(=O)oc2c(CN3CCCC3)c(O)ccc12	0	0	0	0	0	0
Cc1ncc(CO)c2c1Oc1nc(-c3ccccc3)nc(SCC(=O)N3CCOCC3)c1C2	0	0	32	0	0	0
CCOc1ccc(N2C(=O)S/C(=C\c3ccc(O)c(OCC)c3)C2=O)cc1	0	0	0	0	0	0
Cc1c(CCC(=O)NCCCn2ccnc2)c(=O)oc2c(C)c3oc4c(c3cc12)CCCC4	0	0	0	0	-	9.6

From PubChem BioAssay
